# Laboratory results taken from ChEMBL document CHEMBL1122792, “Synthesis and biological evaluation of radiolabeled beta-ruthenocenylalanine” (J Med Chem, 1984).
# Columns and labels:
# Rattus norvegicus [1] = assay: Distribution of Radioactivity in small intestine of Fisher 344 Rats by intravenous administration of compound after 5 minutes expressed as dose/gram; assay type: ADME, organism-based; conditions: in vivo
# Summary of the method: (§1)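 Female Fischer 344 rats, 10-12 weeks old (170-200 g), food and water ad libitum; four rats per time point. About 6.3 μCi given in 0.05 mL saline (pH 7.4, filtered) by lateral tail vein under ether anesthesia. Tissues sampled at 5 min, 1 h, 4 h or 1 day. %ID/g computed from injectate standards; mean and range given.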
# Rattus norvegicus [2] = assay: Distribution of Radioactivity in kidneys of Fisher 344 Rats by intravenous administration of compound after 5 minutes expressed as dose/gram; assay type: ADME, organism-based, Kidney; conditions: in vivo
# Summary of the method: (§2)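 Female Fischer 344 rats, 10-12 weeks old (170-200 g), fed and watered ad libitum; four rats per time point. Each received ~6.3 μCi in 0.05 mL saline (pH 7.4, filtered), given by lateral tail vein under ether anesthesia. Tissues taken at 5 min, 1 h, 4 h and 1 day. Injectate standards used; values as mean % injected dose/g with range.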
# Mus musculus [3] = assay: Distribution of Radioactivity in liver of CD-1 Mice by intravenous administration of compound after 1 day expressed as dose/gram; assay type: ADME, organism-based; conditions: in vivo, 24 h
# Summary of the method: (§3)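 Female CD-1 mice, 7 1/2 weeks old (25-29 g), fed and watered ad libitum. Agent given in physiological saline, pH adjusted to 7.4 and filtered, by lateral tail vein injection under ether anesthesia. Tissues collected at 5 min, 1 h, 4 h and 1 day. Injectate samples counted as standard; results as mean % injected dose/g with range.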
# Rattus norvegicus [4] = assay: Distribution of Radioactivity in lungs of Fisher 344 Rats by intravenous administration of compound after 1 hour expressed as dose/gram; assay type: ADME, organism-based, Lung; conditions: in vivo; summary of the method: as §2
# Mus musculus [5] = assay: Distribution of Radioactivity in stomach of CD-1 Mice by intravenous administration of compound after 1 day expressed as dose/gram; assay type: ADME, organism-based; conditions: in vivo, 24 h
# Summary of the method: (§4)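 Female CD-1 mice, 7 1/2 weeks old (25-29 g), fed and watered ad libitum. Radiotracer in physiological saline, pH 7.4, filtered, injected via lateral tail vein under ether anesthesia. Tissues taken at 5 min, 1 h, 4 h or 1 day. Percent injected dose per gram calculated against assayed samples of the injected solution; mean with range reported.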
# Mus musculus [6] = assay: Distribution of Radioactivity in thymus of CD-1 Mice by intravenous administration of compound after 5 minutes expressed as dose/gram; assay type: ADME, organism-based; conditions: in vivo; summary of the method: as §4
# Rattus norvegicus [7] = assay: Distribution of Radioactivity in lungs of Fisher 344 Rats by intravenous administration of compound after 1 day expressed as dose/gram; assay type: ADME, organism-based, Lung; conditions: in vivo, 24 h; summary of the method: as §2
# Rattus norvegicus [8] = assay: Distribution of Radioactivity in lungs of Fisher 344 Rats by intravenous administration of compound after 4 hour expressed as dose/gram; assay type: ADME, organism-based, Lung; conditions: in vivo; summary of the method: as §2
# Mus musculus [9] = assay: Distribution of Radioactivity in small intestine of CD-1 Mice by intravenous administration of compound after 1 day expressed as dose/gram; assay type: ADME, organism-based; conditions: in vivo, 24 h; summary of the method: as §3
# Mus musculus [10] = assay: Distribution of Radioactivity in thymus of CD-1 Mice by intravenous administration of compound after 4 hr expressed as dose/gram; assay type: ADME, organism-based; conditions: in vivo; summary of the method: as §4
# Rattus norvegicus [11] = assay: Distribution of Radioactivity in kidneys of Fisher 344 Rats by intravenous administration of compound after 4 hour expressed as dose/gram; assay type: ADME, organism-based, Kidney; conditions: in vivo; summary of the method: as §2
# Rattus norvegicus [12] = assay: Distribution of Radioactivity in pancreas of Fisher 344 Rats by intravenous administration of compound after 5 minutes expressed as dose/gram; assay type: ADME, organism-based; conditions: in vivo; summary of the method: as §2
# Mus musculus [13] = assay: Distribution of Radioactivity in lungs of CD-1 Mice by intravenous administration of compound after 1 hr expressed as dose/gram; assay type: ADME, organism-based, Lung; conditions: in vivo; summary of the method: as §3
# Rattus norvegicus [14] = assay: Distribution of Radioactivity in thymus of Fisher 344 Rats by intravenous administration of compound after 1 day expressed as dose/gram; assay type: ADME, organism-based; conditions: in vivo, 24 h; summary of the method: as §1
# Mus musculus [15] = assay: Distribution of Radioactivity in lungs of CD-1 Mice by intravenous administration of compound after 1 day expressed as dose/gram; assay type: ADME, organism-based, Lung; conditions: in vivo, 24 h; summary of the method: as §3
# Rattus norvegicus [16] = assay: Distribution of Radioactivity in small intestine of Fisher 344 Rats by intravenous administration of compound after 4 hour expressed as dose/gram; assay type: ADME, organism-based; conditions: in vivo; summary of the method: as §1
# Rattus norvegicus [17] = assay: Distribution of Radioactivity in pancreas of Fisher 344 Rats by intravenous administration of compound after 4 hour expressed as dose/gram; assay type: ADME, organism-based; conditions: in vivo; summary of the method: as §2
# Rattus norvegicus [18] = assay: Distribution of Radioactivity in liver of Fisher 344 Rats by intravenous administration of compound after 1 day expressed as dose/gram; assay type: ADME, organism-based; conditions: in vivo, 24 h; summary of the method: as §2
# Mus musculus [19] = assay: Distribution of Radioactivity in blood of CD-1 Mice by intravenous administration of compound after 4 hour expressed as dose/gram; assay type: ADME, organism-based; conditions: in vivo; summary of the method: as §3
# Mus musculus [20] = assay: Distribution of Radioactivity in pancreas of CD-1 Mice by intravenous administration of compound after 1 day expressed as dose/gram; assay type: ADME, organism-based; conditions: in vivo, 24 h; summary of the method: as §3
# Mus musculus [21] = assay: Distribution of Radioactivity in lungs of CD-1 Mice by intravenous administration of compound after 5 minutes expressed as dose/gram; assay type: ADME, organism-based, Lung; conditions: in vivo; summary of the method: as §3
# Rattus norvegicus [22] = assay: Distribution of Radioactivity in adrenals of Fisher 344 Rats by intravenous administration of compound after 1 hour expressed as dose/gram; assay type: ADME, organism-based, Adrenal gland; conditions: in vivo; summary of the method: as §2
# Mus musculus [23] = assay: Distribution of Radioactivity in small intestine of CD-1 Mice by intravenous administration of compound after 5 minutes expressed as dose/gram; assay type: ADME, organism-based; conditions: in vivo; summary of the method: as §4
# Mus musculus [24] = assay: Distribution of Radioactivity in liver of CD-1 Mice by intravenous administration of compound after 1 hr expressed as dose/gram; assay type: ADME, organism-based; conditions: in vivo; summary of the method: as §3
# Mus musculus [25] = assay: Distribution of Radioactivity in adrenals of CD-1 Mice by intravenous administration of compound after 5 minutes expressed as dose/gram; assay type: ADME, organism-based, Adrenal gland; conditions: in vivo; summary of the method: as §3
# Rattus norvegicus [26] = assay: Distribution of Radioactivity in blood of Fisher 344 Rats by intravenous administration of compound after 1 hour expressed as dose/gram; assay type: ADME, organism-based; conditions: in vivo; summary of the method: as §2
# Rattus norvegicus [27] = assay: Distribution of Radioactivity in liver of Fisher 344 Rats by intravenous administration of compound after 1 hour expressed as dose/gram; assay type: ADME, organism-based; conditions: in vivo; summary of the method: as §2
# Mus musculus [28] = assay: Distribution of Radioactivity in stomach of CD-1 Mice by intravenous administration of compound after 4 hr expressed as dose/gram; assay type: ADME, organism-based; conditions: in vivo; summary of the method: as §4
# Rattus norvegicus [29] = assay: Distribution of Radioactivity in stomach of Fisher 344 Rats by intravenous administration of compound after 1 hour expressed as dose/gram; assay type: ADME, organism-based; conditions: in vivo; summary of the method: as §1
# Rattus norvegicus [30] = assay: Distribution of Radioactivity in spleen of Fisher 344 Rats by intravenous administration of compound after 1 hour expressed as dose/gram; assay type: ADME, organism-based; conditions: in vivo; summary of the method: as §1
# Mus musculus [31] = assay: Distribution of Radioactivity in kidneys of CD-1 Mice by intravenous administration of compound after 1 day expressed as dose/gram; assay type: ADME, organism-based, Kidney; conditions: in vivo, 24 h; summary of the method: as §3
# Mus musculus [32] = assay: Distribution of Radioactivity in spleen of CD-1 Mice by intravenous administration of compound after 5 minutes expressed as dose/gram; assay type: ADME, organism-based; conditions: in vivo; summary of the method: as §4
# Mus musculus [33] = assay: Distribution of Radioactivity in spleen of CD-1 Mice by intravenous administration of compound after 4 hr expressed as dose/gram; assay type: ADME, organism-based; conditions: in vivo; summary of the method: as §4
# Mus musculus [34] = assay: Distribution of Radioactivity in kidneys of CD-1 Mice by intravenous administration of compound after 4 hr expressed as dose/gram; assay type: ADME, organism-based, Kidney; conditions: in vivo; summary of the method: as §3
# Rattus norvegicus [35] = assay: Distribution of Radioactivity in thymus of Fisher 344 Rats by intravenous administration of compound after 5 minutes expressed as dose/gram; assay type: ADME, organism-based; conditions: in vivo; summary of the method: as §1
# Rattus norvegicus [36] = assay: Distribution of Radioactivity in spleen of Fisher 344 Rats by intravenous administration of compound after 1 day expressed as dose/gram; assay type: ADME, organism-based; conditions: in vivo, 24 h; summary of the method: as §1
# Rattus norvegicus [37] = assay: Distribution of Radioactivity in pancreas of Fisher 344 Rats by intravenous administration of compound after 1 hour expressed as dose/gram; assay type: ADME, organism-based; conditions: in vivo; summary of the method: as §2
# Mus musculus [38] = assay: Distribution of Radioactivity in adrenals of CD-1 Mice by intravenous administration of compound after 4 hr expressed as dose/gram; assay type: ADME, organism-based, Adrenal gland; conditions: in vivo; summary of the method: as §3
# Rattus norvegicus [39] = assay: Distribution of Radioactivity in spleen of Fisher 344 Rats by intravenous administration of compound after 4 hour expressed as dose/gram; assay type: ADME, organism-based; conditions: in vivo; summary of the method: as §1
# Mus musculus [40] = assay: Distribution of Radioactivity in blood of CD-1 Mice by intravenous administration of compound after 5 minutes expressed as dose/gram; assay type: ADME, organism-based; conditions: in vivo; summary of the method: as §3
substance,measurement,setting,value
"beta-[103,106Ru]Ruthenocenylalanine",Injected,Rattus norvegicus [1],0.62%
same,Injected,Rattus norvegicus [2],5.44%
same,Injected,Mus musculus [3],0.508%
same,Injected,Rattus norvegicus [4],0.424%
same,Injected,Mus musculus [5],0.032%
same,Injected,Mus musculus [6],2.579%
same,Injected,Rattus norvegicus [7],0.065%
same,Injected,Rattus norvegicus [8],0.124%
same,Injected,Mus musculus [9],0.059%
same,Injected,Mus musculus [10],0.195%
same,Injected,Rattus norvegicus [11],1.148%
same,Injected,Rattus norvegicus [12],0.361%
same,Injected,Mus musculus [13],1.015%
same,Injected,Rattus norvegicus [14],0.024%
same,Injected,Mus musculus [15],0.252%
same,Injected,Rattus norvegicus [16],0.218%
same,Injected,Rattus norvegicus [17],0.044%
same,Injected,Rattus norvegicus [18],0.15%
same,Injected,Mus musculus [19],0.22%
same,Injected,Mus musculus [20],0.067%
same,Injected,Mus musculus [21],3.603%
same,Injected,Rattus norvegicus [22],0.141%
same,Injected,Mus musculus [23],1.739%
same,Injected,Mus musculus [24],1.784%
same,Injected,Mus musculus [25],6.85%
same,Injected,Rattus norvegicus [26],0.698%
same,Injected,Rattus norvegicus [27],1.27%
same,Injected,Mus musculus [28],0.166%
same,Injected,Rattus norvegicus [29],0.081%
same,Injected,Rattus norvegicus [30],0.14%
same,Injected,Mus musculus [31],0.871%
same,Injected,Mus musculus [32],1.348%
same,Injected,Mus musculus [33],0.206%
same,Injected,Mus musculus [34],1.321%
same,Injected,Rattus norvegicus [35],0.335%
same,Injected,Rattus norvegicus [36],0.065%
same,Injected,Rattus norvegicus [37],0.299%
same,Injected,Mus musculus [38],0.786%
same,Injected,Rattus norvegicus [39],0.062%
same,Injected,Mus musculus [40],6.768%
